Reference: ChEMBL document CHEMBL4118021, “Studies of TAK1-centered polypharmacology with novel covalent TAK1 inhibitors” (Bioorg Med Chem, 2017)
Values belong to the compound of their own block, whether it stands above or below them. Calls of active or inactive are those of the source. The calls are words filed in the database; no cut-off is given here.

What was measured:
[1] = molecular target: Serine/threonine-protein kinase TBK1 (Homo sapiens) (UniProt Q9UHD2); test: Inhibition of TBK1 in human SKCO1 cells at 1 uM after 4 hrs using biotin labeled DIKPGNIMR probe by mass-spectrometric analysis relative to control; assay type: cell-based
[2] = molecular target: Mast/stem cell growth factor receptor Kit (Homo sapiens) (UniProt P10721); test: Inhibition of human KIT (571 to 952 residues) expressed in bacterial expression system assessed as enzyme activity at 1 uM by KINOMEScan assay relative to control; set-up: scale not given: the % may be the effect or the level left
Method in brief: (§1)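 In vitro ATP-site competition binding assay across a panel of 456 kinases, with compound tested at 1 and 10 μM.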

[3] = molecular target: Serine/threonine-protein kinase 36 (Homo sapiens) (UniProt Q9NRP7); test: Inhibition of human STK36 (1 to 271 residues) expressed in bacterial expression system assessed as enzyme activity at 1 uM by KINOMEScan assay relative to control; set-up: scale not given: the % may be the effect or the level left; method in brief: as §1
Serine/threonine-protein kinase 36 (Homo sapiens), sequence (Q9NRP7 whole entry, the tested form may be a part): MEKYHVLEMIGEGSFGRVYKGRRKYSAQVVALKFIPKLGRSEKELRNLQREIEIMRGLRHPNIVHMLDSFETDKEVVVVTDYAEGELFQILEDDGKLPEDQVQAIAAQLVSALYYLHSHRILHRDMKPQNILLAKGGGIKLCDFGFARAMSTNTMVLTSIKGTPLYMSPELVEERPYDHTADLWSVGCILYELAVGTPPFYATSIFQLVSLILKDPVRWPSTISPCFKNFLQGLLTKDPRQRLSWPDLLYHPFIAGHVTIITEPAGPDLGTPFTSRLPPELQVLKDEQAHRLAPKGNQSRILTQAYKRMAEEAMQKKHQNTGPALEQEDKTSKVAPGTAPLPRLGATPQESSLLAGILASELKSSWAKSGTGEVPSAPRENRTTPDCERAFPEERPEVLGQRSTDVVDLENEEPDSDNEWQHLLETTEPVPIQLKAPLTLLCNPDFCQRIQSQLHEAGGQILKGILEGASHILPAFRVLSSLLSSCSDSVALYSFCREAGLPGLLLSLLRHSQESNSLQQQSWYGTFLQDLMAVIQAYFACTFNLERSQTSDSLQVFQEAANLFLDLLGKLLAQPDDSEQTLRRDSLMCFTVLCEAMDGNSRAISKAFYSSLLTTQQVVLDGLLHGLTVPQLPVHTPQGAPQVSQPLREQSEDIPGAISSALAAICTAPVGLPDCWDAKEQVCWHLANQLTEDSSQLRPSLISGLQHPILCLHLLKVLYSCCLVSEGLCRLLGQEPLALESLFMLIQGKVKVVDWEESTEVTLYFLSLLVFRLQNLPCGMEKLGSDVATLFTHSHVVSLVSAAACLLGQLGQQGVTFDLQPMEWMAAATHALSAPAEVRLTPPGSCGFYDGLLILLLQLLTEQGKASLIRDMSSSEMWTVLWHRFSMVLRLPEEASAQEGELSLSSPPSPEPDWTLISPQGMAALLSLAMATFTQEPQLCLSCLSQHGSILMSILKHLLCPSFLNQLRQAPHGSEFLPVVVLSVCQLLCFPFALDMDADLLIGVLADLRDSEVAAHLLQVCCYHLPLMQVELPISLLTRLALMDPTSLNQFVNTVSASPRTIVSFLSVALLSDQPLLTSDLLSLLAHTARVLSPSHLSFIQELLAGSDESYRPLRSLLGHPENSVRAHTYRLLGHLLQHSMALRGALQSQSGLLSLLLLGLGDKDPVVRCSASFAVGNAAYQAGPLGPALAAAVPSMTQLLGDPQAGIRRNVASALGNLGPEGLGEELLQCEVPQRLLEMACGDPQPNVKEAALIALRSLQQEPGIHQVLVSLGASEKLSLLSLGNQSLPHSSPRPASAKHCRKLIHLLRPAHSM

[4] = molecular target: Vascular endothelial growth factor receptor 1 (Homo sapiens) (UniProt P17948); test: Inhibition of human FLT1 (781 to 1239 residues) expressed in bacterial expression system assessed as enzyme activity at 1 uM by KINOMEScan assay relative to control; set-up: scale not given: the % may be the effect or the level left; method in brief: as §1
[5] = molecular target: Ras GTPase-activating-like protein IQGAP1 (Homo sapiens) (UniProt P46940); test: Binding affinity to IQGAP1 in human NCI-H23 cells at 1 uM by mass spectrometry based pull down assay; assay type: cell-based
[6] = molecular target: T1, 80S Ribosome (Homo sapiens) (UniProt P08865+P42677+P62753+P15880+P23396+P61247+P62701+P22090+P46782+P62081+P62241+P46781+P46783+P62280+P25398+P62277+P62263+P62841+P62244+P62249+P08708+P62269+P39019+P60866+P63220+P62266+P62847+P62851+P62854+P62979+P62857+P62273+P62861+P39023+P36578+P46777+Q02878+P18124+P62424+P62917+P32969+P27635+P62906+P62913+P30050+P26373+P40429+P50914+P61313+P18621+Q07020+Q02543+P84098+P46778+P35268+P62829+P62750+P83731+P61254+P61353+P46776+P46779+P47914+P62888+P62899+P62910+P49207+P42766+P18077+Q9Y3U8+P83881+P61927+P61513+P63173+P62891+P62945+P05388+P05386); test: Binding affinity to RPL23A in human NCI-H358 cells at 1 uM by mass spectrometry based pull down assay; assay type: cell-based
[7] = molecular target: T2, Dual specificity mitogen-activated protein kinase kinase 6 (Homo sapiens) (UniProt P52564); test: Binding affinity to MAP2K6 in human NCI-H23 cells at 1 uM by mass spectrometry based pull down assay; assay type: cell-based
T2 sequence (whole entry): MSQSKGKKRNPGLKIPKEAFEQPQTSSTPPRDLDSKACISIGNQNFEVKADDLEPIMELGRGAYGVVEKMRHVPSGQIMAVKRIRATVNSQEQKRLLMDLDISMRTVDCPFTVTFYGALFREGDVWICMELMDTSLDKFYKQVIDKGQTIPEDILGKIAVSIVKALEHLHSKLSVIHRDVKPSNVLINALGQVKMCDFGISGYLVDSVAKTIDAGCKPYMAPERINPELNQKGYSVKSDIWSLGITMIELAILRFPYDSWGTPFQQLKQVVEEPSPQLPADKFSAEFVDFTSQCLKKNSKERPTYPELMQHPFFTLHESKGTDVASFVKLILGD

[8] = molecular target: Uracil-DNA glycosylase (Homo sapiens) (UniProt P13051); test: Binding affinity to UNG in human NCI-H358 cells at 1 uM by mass spectrometry based pull down assay; assay type: cell-based
[9] = molecular target: RuvB-like 1 (Homo sapiens) (UniProt Q9Y265); test: Binding affinity to RUVBL1 in human NCI-H23 cells at 1 uM by mass spectrometry based pull down assay; assay type: cell-based
RuvB-like 1 (Homo sapiens), sequence (Q9Y265 whole entry): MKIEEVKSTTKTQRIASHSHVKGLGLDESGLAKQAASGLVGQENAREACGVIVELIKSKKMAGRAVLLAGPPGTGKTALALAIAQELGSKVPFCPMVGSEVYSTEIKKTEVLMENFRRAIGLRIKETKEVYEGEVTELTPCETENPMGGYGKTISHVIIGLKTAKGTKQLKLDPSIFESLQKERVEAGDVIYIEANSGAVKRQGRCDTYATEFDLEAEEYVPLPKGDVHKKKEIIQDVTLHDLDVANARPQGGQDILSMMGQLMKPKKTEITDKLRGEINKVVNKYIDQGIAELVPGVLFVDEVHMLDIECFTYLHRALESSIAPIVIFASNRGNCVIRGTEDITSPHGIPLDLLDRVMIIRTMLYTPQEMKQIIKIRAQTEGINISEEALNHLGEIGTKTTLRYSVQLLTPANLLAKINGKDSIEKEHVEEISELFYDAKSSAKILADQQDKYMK

[10] = molecular target: Cyclin-G-associated kinase (Homo sapiens) (UniProt O14976); test: Binding affinity to GAK in human NCI-H23 cells at 1 uM by mass spectrometry based pull down assay; assay type: cell-based
[11] = molecular target: Opioid growth factor receptor (Homo sapiens) (UniProt Q9NZT2); test: Binding affinity to OGFR in human NCI-H23 cells at 1 uM by mass spectrometry based pull down assay; assay type: cell-based
Opioid growth factor receptor (Homo sapiens), sequence (Q9NZT2 whole entry): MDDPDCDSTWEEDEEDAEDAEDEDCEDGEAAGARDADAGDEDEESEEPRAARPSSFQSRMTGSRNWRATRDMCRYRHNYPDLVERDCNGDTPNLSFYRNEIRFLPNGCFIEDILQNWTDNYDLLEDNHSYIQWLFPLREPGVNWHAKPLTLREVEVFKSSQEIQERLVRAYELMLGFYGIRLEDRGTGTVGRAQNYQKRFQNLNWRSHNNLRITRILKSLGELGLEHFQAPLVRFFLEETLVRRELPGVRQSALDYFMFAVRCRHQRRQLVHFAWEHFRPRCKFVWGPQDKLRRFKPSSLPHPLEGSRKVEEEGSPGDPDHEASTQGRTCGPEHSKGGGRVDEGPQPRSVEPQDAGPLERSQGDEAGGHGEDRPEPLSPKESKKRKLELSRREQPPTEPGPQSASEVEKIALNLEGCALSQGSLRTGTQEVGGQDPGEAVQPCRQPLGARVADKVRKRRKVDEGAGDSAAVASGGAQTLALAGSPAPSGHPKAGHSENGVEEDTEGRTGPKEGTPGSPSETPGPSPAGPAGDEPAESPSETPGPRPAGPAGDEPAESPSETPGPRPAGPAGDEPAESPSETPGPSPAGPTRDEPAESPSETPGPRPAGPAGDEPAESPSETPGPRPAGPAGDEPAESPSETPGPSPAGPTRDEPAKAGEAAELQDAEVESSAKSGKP

[12] = molecular target: Far upstream element-binding protein 1 (Homo sapiens) (UniProt Q96AE4); test: Binding affinity to FUBP1 in human NCI-H23 cells at 1 uM by mass spectrometry based pull down assay; assay type: cell-based
Far upstream element-binding protein 1 (Homo sapiens), sequence (Q96AE4 whole entry): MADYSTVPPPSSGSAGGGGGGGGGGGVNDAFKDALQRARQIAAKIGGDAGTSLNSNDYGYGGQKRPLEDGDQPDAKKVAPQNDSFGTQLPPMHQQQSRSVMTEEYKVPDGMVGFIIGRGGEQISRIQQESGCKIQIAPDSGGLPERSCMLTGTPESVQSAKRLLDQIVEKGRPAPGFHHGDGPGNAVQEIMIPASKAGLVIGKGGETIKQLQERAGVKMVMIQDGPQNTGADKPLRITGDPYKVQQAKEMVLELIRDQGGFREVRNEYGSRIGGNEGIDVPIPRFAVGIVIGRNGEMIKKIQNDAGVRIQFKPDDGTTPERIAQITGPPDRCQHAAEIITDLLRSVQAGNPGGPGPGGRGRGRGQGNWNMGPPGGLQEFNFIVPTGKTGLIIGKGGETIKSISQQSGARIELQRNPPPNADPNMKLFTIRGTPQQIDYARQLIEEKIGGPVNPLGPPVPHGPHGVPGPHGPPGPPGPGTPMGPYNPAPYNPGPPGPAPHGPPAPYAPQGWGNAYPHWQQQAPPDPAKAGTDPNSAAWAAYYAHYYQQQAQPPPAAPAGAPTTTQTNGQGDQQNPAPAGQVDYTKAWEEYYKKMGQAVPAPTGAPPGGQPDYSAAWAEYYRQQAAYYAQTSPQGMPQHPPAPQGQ

[13] = molecular target: Glutamate--cysteine ligase regulatory subunit (Homo sapiens) (UniProt P48507); test: Binding affinity to GCLM in human NCI-H358 cells at 1 uM by mass spectrometry based pull down assay; assay type: cell-based
Glutamate--cysteine ligase regulatory subunit (Homo sapiens), sequence (P48507 whole entry): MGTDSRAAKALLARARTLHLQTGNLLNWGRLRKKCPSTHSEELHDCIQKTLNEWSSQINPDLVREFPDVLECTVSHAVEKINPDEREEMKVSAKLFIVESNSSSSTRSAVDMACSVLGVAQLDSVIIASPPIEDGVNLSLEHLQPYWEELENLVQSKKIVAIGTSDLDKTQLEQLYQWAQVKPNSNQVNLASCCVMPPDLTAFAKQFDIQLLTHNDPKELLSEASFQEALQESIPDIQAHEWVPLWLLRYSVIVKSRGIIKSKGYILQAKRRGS

[14] = molecular target: Histone H3.2 (Homo sapiens) (UniProt Q71DI3); test: Binding affinity to HIST2H3A in human NCI-H23 cells at 1 uM by mass spectrometry based pull down assay; assay type: cell-based
Gelsolin (Homo sapiens) = Gelsolin (Homo sapiens) (UniProt P06396); test: Binding affinity to GSN in human NCI-H358 cells at 1 uM by mass spectrometry based pull down assay; assay type: cell-based
[15] = molecular target: Aldehyde dehydrogenase family 16 member A1 (Homo sapiens) (UniProt Q8IZ83); test: Binding affinity to ALDH16A1 in human NCI-H23 cells at 1 uM by mass spectrometry based pull down assay; assay type: cell-based
Method in brief: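 NCI-H23 or NCI-H358 cells were grown and lysed. Lysates were incubated overnight at 4 °C with 1 μM biotinylated covalent probe or DMSO, then pulled down on streptavidin beads. Proteins were run on polyacrylamide gels and stained with Coomassie. Bands were excised, digested and identified by mass spectrometry.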

[16] = molecular target: T1, 80S Ribosome (Homo sapiens); test: Binding affinity to RPS12 in human NCI-H23 cells at 1 uM by mass spectrometry based pull down assay; assay type: cell-based
[17] = molecular target: Signal recognition particle 19 kDa protein (Homo sapiens) (UniProt P09132); test: Binding affinity to SRP19 in human NCI-H23 cells at 1 uM by mass spectrometry based pull down assay; assay type: cell-based
Signal recognition particle 19 kDa protein (Homo sapiens), sequence (P09132 whole entry): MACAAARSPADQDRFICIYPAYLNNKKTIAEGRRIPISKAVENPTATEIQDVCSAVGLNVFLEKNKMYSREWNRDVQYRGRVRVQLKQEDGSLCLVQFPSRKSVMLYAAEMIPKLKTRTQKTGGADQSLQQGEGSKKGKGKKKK

[18] = molecular target: T2, Dual specificity mitogen-activated protein kinase kinase 6 (Homo sapiens); test: Binding affinity to MAP2K6 in human NCI-H358 cells at 1 uM by mass spectrometry based pull down assay; assay type: cell-based
[19] = molecular target: T1, 80S Ribosome (Homo sapiens); test: Binding affinity to RPS5 in human NCI-H23 cells at 1 uM by mass spectrometry based pull down assay; assay type: cell-based
[20] = molecular target: T1, 80S Ribosome (Homo sapiens); test: Binding affinity to RPS24 in human NCI-H23 cells at 1 uM by mass spectrometry based pull down assay; assay type: cell-based
[21] = molecular target: Mitogen-activated protein kinase 3 (Homo sapiens) (UniProt P27361); test: Binding affinity to MAPK3 in human NCI-H358 cells at 1 uM by mass spectrometry based pull down assay; assay type: cell-based
[22] = molecular target: Phosphoribosylformylglycinamidine synthase (Homo sapiens) (UniProt O15067); test: Binding affinity to PFAS in human NCI-H23 cells at 1 uM by mass spectrometry based pull down assay; assay type: cell-based
Phosphoribosylformylglycinamidine synthase (Homo sapiens), sequence (O15067 whole entry): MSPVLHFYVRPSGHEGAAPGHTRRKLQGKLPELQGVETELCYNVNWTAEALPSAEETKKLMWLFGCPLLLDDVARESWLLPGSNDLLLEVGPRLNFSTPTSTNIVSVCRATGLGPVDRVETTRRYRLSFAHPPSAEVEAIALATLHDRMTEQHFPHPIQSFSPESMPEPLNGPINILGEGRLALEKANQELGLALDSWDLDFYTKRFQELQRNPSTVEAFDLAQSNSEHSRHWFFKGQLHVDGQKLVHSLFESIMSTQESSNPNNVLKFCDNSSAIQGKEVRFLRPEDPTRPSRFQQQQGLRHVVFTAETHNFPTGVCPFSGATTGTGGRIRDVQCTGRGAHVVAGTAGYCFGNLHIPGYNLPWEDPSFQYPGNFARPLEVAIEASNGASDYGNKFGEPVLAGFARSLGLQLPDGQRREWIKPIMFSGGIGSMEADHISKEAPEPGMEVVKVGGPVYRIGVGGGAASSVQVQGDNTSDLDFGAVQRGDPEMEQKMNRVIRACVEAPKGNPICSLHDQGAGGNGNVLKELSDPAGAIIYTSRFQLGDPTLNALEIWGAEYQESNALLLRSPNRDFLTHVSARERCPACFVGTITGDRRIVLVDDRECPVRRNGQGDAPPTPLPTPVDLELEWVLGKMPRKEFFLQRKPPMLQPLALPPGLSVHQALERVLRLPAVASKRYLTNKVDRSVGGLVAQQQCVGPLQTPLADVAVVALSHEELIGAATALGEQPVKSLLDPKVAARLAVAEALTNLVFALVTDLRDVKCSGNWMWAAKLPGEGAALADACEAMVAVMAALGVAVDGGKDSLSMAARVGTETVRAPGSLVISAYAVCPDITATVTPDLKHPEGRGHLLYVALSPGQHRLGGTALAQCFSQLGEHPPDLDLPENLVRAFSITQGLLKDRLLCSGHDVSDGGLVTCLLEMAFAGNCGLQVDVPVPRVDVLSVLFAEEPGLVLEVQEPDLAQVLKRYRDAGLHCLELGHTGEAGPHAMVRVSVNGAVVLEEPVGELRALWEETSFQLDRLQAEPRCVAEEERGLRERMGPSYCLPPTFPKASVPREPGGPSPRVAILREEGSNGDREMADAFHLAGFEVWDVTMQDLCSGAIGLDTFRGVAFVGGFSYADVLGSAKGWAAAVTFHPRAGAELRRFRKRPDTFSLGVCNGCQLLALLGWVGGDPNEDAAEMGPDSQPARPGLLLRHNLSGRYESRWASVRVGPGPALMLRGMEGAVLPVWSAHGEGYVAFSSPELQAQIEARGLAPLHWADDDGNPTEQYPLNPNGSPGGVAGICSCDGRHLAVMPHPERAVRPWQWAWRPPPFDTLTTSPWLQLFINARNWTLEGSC

[23] = molecular target: Phosphatidylinositol 3-kinase catalytic subunit type 3 (Homo sapiens) (UniProt Q8NEB9); test: Binding affinity to PIK3C3 in human NCI-H358 cells at 1 uM by mass spectrometry based pull down assay; assay type: cell-based

SMILES: C=CC(=O)Nc1ccccc1Nc1nc(Nc2ccc(N3CCN(C)CC3)cc2)ncc1Cl
inhibition [1]: 59.3%

SMILES: COc1cc(O)c2c(c1)/C=C/C[C@H](O)[C@H](O)C(=O)/C=C\C[C@H](C)OC2=O
Activity [2]: 20%
Activity [3]: 7.1%
Activity [4]: 16%

Activity [5]: Active
Activity [6]: Active
Activity [7]: Active
Activity [8]: Active
Activity [9]: Active
Activity [10]: Active
Activity [11]: Active
Activity [12]: Active
Activity [13]: Active
Activity [14]: Active
Activity (Gelsolin (Homo sapiens)): Active
Activity [15]: Active
Activity [16]: Active
Activity [17]: Active
Activity [18]: Active
Activity [19]: Active
Activity [20]: Active
Activity [21]: Active
Activity [22]: Active
Activity [23]: Active
SMILES: C=CC(=O)Nc1ccccc1Nc1nc(Nc2ccc(N3CCN(CCOCCOCCOCCNC(=O)CCCC[C@@H]4SC[C@@H]5NC(=O)N[C@@H]54)CC3)cc2)ncc1Cl
